Most compounds without a hit are left out; they make up all but 5.9% or so of the library.
KDM4C inh = blocks human GASC-1 (KDM4C) demethylase activity; inhibition, % at 12.5 µM; 96,000 tested, 0.15% active; Q9H3R0; AID 720574; GST-KDM4C 2-372, H3K9me3 peptide, LANCE TR-FRET;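 active = mean replicate inhibition above about 25%, with at least 55% of replicates also reaching it, limit read from the data, passing the limit was not always enough; inconclusive = only one of those two conditions met; inactive = neither condition met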
Target sequence (Q9H3R0 2-372 limits assumed): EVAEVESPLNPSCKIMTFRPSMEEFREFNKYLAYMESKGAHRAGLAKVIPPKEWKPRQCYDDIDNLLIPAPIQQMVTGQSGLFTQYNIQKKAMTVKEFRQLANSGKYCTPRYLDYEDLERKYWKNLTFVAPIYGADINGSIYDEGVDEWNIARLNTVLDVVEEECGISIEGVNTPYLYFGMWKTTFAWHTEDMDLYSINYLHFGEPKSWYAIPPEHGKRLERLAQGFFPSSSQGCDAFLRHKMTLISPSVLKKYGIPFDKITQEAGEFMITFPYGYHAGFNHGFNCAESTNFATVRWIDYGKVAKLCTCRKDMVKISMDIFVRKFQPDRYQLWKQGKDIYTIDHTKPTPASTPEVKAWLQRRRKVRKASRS
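reagent = H3K9me3 peptide substrate, Fe(II), 2-oxoglutarate | system = GST-tagged GASC-1 (JMJD2C) catalytic fragment, aa 2-372 | amount = enzyme final amount 10 nM | read-out = Fall in 671/618 emission ratio as inhibition | medium = HEPES buffer, pH 7.5, plus ascorbate | schedule = 30 min reaction, 60 min detection, RT | measured by = LANCE TR-FRET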
IDH1 R132H inh = IDH1 R132H (human) inhibition; inhibition, % at 10 µM; AID 624101; 70,000 tested, 0.18% active; IDH1 R132H reductase, diaphorase/resazurin fluorescence, 60 min; O75874; in the data active = inhibition above about 34%; inconclusive = no clear call, values can overlap the other calls; inactive = below about 11%;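 also: 0% = DMSO and 100% = no enzyme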
Tcruzi prolif = blocks T. cruzi growth in NIH3T3 culture; T. cruzi beta-gal in NIH3T3, GalScreen luminescence, 90 h; 77,000 tested, 5.9% active; inhibition, % at 8.34 µM;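 active = mean inhibition above about 93%, with at least 55% of replicates each passing it, limit read from the data, passing the limit was not always enough; inconclusive = only one of those two conditions holds; inactive = neither condition holds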
Pf Dd2 growth = blocks growth of Plasmodium falciparum Dd2 parasites; P. falciparum Dd2 growth, SYBR Green, 72 h; active compounds read low; activity change, % at 10 µM; 94,000 tested, 2.3% active; in the data active = activity change below about -80%; inconclusive = no clear call, values can overlap the other calls
* marks the source's active call; other numbers are inactive results; u = inconclusive; x = not tested or not shown; ! = not active in a repeat.

SMILES	KDM4C inh	IDH1 R132H inh	Tcruzi prolif	Pf Dd2 growth
Cc1cc(C)c(S(=O)(=O)N(C)CC(=O)Nc2ccc(Cl)cc2Cl)c(C)c1	x	0.6	x	x
C[C@H]1CCCCO[C@@H](CN(C)C(=O)C2CCCCC2)[C@@H](C)CN([C@@H](C)CO)C(=O)c2cc(NC(=O)c3ccncc3)ccc2O1	-0.3	-3.7	18.5	-80.9*
Cc1cccc(-c2nnc(SCC(=O)Nc3cccc(C)c3C)n2C)c1	x	0.8	x	x
COc1ccc(S(=O)(=O)N2CCC3(CC2)CN(Cc2ccncc2)[C@H](CO)c2[nH]c4cc(OC)ccc4c23)cc1	-0.4	x	x	-87.8*
Cc1ccc(S(=O)(=O)NCC[C@H]2CC[C@@H](NC(=O)c3cccc(F)c3)[C@@H](CO)O2)cc1	44.4*	0.9	1.2	13.1
C[C@H]1CCCCO[C@@H](CN(C)C(=O)Nc2ccc(C(F)(F)F)cc2)[C@@H](C)CN([C@@H](C)CO)C(=O)c2cc(NS(=O)(=O)c3ccc(Cl)cc3)ccc2O1	-2.4	x	1.9	-35.7
C[C@H](CO)N1C[C@H](C)[C@H](CN(C)C(=O)CN(C)C)Oc2cc(C#Cc3ccccc3)ccc2S1(=O)=O	-2.3	-0.1	-18.0	u
Cc1ccc(Cl)cc1NC(=O)CC(C(=O)O)N1CCNCC1 (stereo unspecified)	x	0.2	x	x
O=S(=O)(Cc1ccccc1)N1CCCCN2[C@H](C1)[C@@H](c1ccc(-c3ccc(F)cc3)cc1)[C@@H]2CO	-3.1	x	86.3	1.3
C[C@@H]1CN([C@@H](C)CO)C(=O)c2cc(NC(=O)Nc3cccc4ccccc34)ccc2O[C@@H](C)CCCCO[C@@H]1CN(C)Cc1ccncc1	-0.7	x	7.8	-46.3
CCCCCCNC(=O)Nc1ccc(S(=O)(=O)Nc2ccc(CCNCC(O)COc3ccc(O)cc3)cc2)cc1 (stereo unspecified)	x	1.2	x	x
COc1ccc(CN(C)C[C@H]2OCCCC[C@H](C)Oc3ccc(NC(=O)Nc4ccc(OC)cc4)cc3C(=O)N([C@H](C)CO)C[C@@H]2C)cc1	0.6	x	42.3	-0.6
N#C[C@@H]1[C@H](c2ccc(C3=CCCCC3)cc2)[C@@H](CO)N1S(=O)(=O)c1ccccc1	-0.5	x	37.6	-13.5
COc1ccc2c3c(n(C)c2c1)[C@H](CO)N(C(=O)Nc1ccc(F)cc1)CC31CCN(S(=O)(=O)c2cccs2)CC1	-0.5	x	x	-85.6*
C[C@H]1CN([C@@H](C)CO)C(=O)c2ccccc2-c2ccccc2CO[C@H]1CN(C)C(=O)c1cc(Cl)cc(Cl)c1	2.1	x	x	-83.0*
C[C@H]1CN([C@@H](C)CO)C(=O)c2c(c3ccccc3n2C)-c2ccccc2CO[C@@H]1CN(C)Cc1ccc(F)cc1	-2.6	x	x	-82.6*
C[C@@H]1CN([C@@H](C)CO)C(=O)Cc2cc(NC(=O)Nc3ccccc3)ccc2O[C@H]1CN(C)Cc1ccc2c(c1)OCO2	4.3	0.1	3.5	-88.5*
O=C1C(=O)N(Cc2cccnc2)C(c2ccccn2)C1C(=O)c1cccs1 (stereo unspecified)	x	0.7	x	x
COc1ccc(NC(=O)Nc2ccc3c(c2)C(=O)N([C@@H](C)CO)C[C@@H](C)[C@@H](CN(C)Cc2ccc4c(c2)OCO4)OCCCC[C@H](C)O3)cc1	-1.3	x	78.6	-69.7
Cc1noc(C)c1S(=O)(=O)N(C)C[C@H]1OCCCC[C@H](C)Oc2ccc(NC(=O)c3ccccc3)cc2C(=O)N([C@@H](C)CO)C[C@@H]1C	-1.5	x	67.4	-86.5*
O=C(Nc1ccccc1)N1CCCCN2[C@H](CO)[C@H](c3ccc(C#CC4CC4)cc3)[C@@H]2C1	-0.2	x	76.2	-4.5
C[C@@H]1CN([C@H](C)CO)C(=O)Cc2cc(NS(=O)(=O)c3cccs3)ccc2O[C@@H]1CN(C)Cc1ccc(C(=O)Nc2ccccc2N)cc1	-0.7	x	x	-85.6*
C[C@@H]1CN([C@H](C)CO)C(=O)c2cc(NS(=O)(=O)c3cccs3)ccc2O[C@@H](C)CCCCO[C@@H]1CN(C)S(=O)(=O)c1ccc(F)cc1	1.8	1.8	51.7	-89.5*
COc1ccccc1C#Cc1ccc2c(c1)O[C@@H](CN(C)C)[C@@H](C)CN([C@@H](C)CO)S2(=O)=O	-1.0	-0.2	x	-64.4
COc1ccc(NC(=O)CCSc2nnc3scc(-c4ccc(C)cc4)n23)cc1	x	-0.5	x	x
SMILES	KDM4C inh	IDH1 R132H inh	Tcruzi prolif	Pf Dd2 growth
CC(C)(C)NC(=O)Cn1cc(C(=O)c2ccco2)c2ccccc21	x	0.1	x	x
C[C@@H]1CN([C@@H](C)CO)C(=O)c2cccc(NC(=O)Nc3ccc(F)cc3)c2O[C@H]1CN(C)Cc1ccc(C(=O)Nc2ccccc2N)cc1	-0.6	x	x	-82.4*
Cn1cnc(S(=O)(=O)N2CCCCN3[C@H](C2)[C@@H](c2ccc(C#CC4CC4)cc2)[C@@H]3CO)c1	x	x	53.1	21.5
COc1ccc2c3c(n(C)c2c1)[C@H](CO)NCC31CCN(Cc2ccc(F)cc2)CC1	x	x	x	-83.1*
O=C(C[C@H]1CC[C@H]2[C@@H](COC[C@@H](O)CN2C(=O)Nc2cccc(Cl)c2)O1)N1CCCCC1	1.7	x	13.2	5.8
Cc1ccc(S(=O)(=O)Nc2ccc3c(c2)C(=O)N([C@@H](C)CO)C[C@H](C)[C@@H](CN(C)S(=O)(=O)c2ccc(Cl)cc2)OCCCC[C@H](C)O3)cc1	-1.3	3.4	82.7	-86.1*
C[C@@H]1CN([C@@H](C)CO)C(=O)c2c(c3ccccc3n2C)-c2ccccc2CO[C@H]1CN(C)Cc1cccc(C(=O)Nc2ccccc2N)c1	3.0	x	x	-89.3*
CC(C)NC(=O)Nc1cccc2c1O[C@H](CN(C)C(=O)Nc1ccc3c(c1)OCO3)[C@H](C)CN([C@@H](C)CO)C2=O	0.5	0.0	39.3	-82.8*
CCn1c(SCC(=O)Nc2cccc(SC)c2)nnc1-c1ccc(Br)cc1	x	-0.4	x	x
O=C(C1CCCCC1)N1CC(=O)N2[C@H](C1)[C@@H](c1ccc(C#CCc3ccccc3)cc1)[C@@H]2CO	0.2	x	x	-66.1
C/C=C/c1ccc([C@@H]2[C@H](CO)N(CC3CC3)C23CN(C(=O)c2ccc4c(c2)OCO4)C3)cc1	-0.8	x	x	-82.5*
C[C@@H]1CCCCO[C@@H](CN(C)C(=O)CCC(F)(F)F)[C@@H](C)CN([C@@H](C)CO)C(=O)c2cc(NC(=O)Nc3ccc4c(c3)OCO4)ccc2O1	17.3	-1.9	-1.8	-11.2
COc1ccc(C)cc1S(=O)(=O)N1CCC(C(=O)Nc2cccc(SC)c2)CC1	x	-0.6	x	x
CCC(=O)N1CCC2(CC1)CN(CC1CCCCC1)[C@@H](CO)c1c2c2ccc(OC)cc2n1C	-2.3	x	x	-85.5*
Cc1cccnc1NC(=S)Nc1ccc(S(N)(=O)=O)cc1	x	0.0	x	x
C[C@H](CO)N1C[C@H](C)[C@@H](CN(C)Cc2ccc3c(c2)OCO3)Oc2ccc(NC(=O)Nc3ccccc3)cc2CC1=O	3.4	0.2	60.0	-83.0*
COC(=O)c1c(NC(=O)COc2ccccc2C(C)C)sc2c1CCCC2	x	-0.3	x	x
COCCOC(=O)N1C(=O)[C@@]2(c3cc(C#CCC(C(=O)OC)C(=O)OC)ccc31)[C@H](C(=O)N1CCc3cc(OC)c(OC)cc3C1)[C@H]1C(=O)O[C@H](c3ccccc3)[C@H](c3ccccc3)N1[C@@H]2c1ccccc1OCCO	x	0.0	x	x
Cn1c(CN2C(=O)CSc3ccc(C(F)(F)F)cc32)nnc1SCc1ccccc1	x	0.8	x	x
N#C[C@H]1[C@@H](c2ccccc2-c2ccccc2F)[C@@H](CO)N1C(=O)C1CCOCC1	1.4	x	x	-94.9*
COc1ccccc1CN1C[C@@H]2N[C@H](C1)C2c1ccc(-c2ccc(C#N)cc2)cc1 (stereo partly specified)	-0.3	x	x	-82.4*!
COc1ccc2c3c(n(C)c2c1)[C@H](CO)N(C(=O)Nc1ccc(F)cc1)CC31CCN(S(=O)(=O)c2cccc(F)c2)CC1	-1.7	x	x	-88.0*

Screening data deposited in PubChem BioAssay by Broad Institute.
